Consider four molecules from ChEMBL document CHEMBL2169769, “Synthesis and biological characterization of protease-activated prodrugs of doxazolidine” (J Med Chem, 2012).

Active and inactive are the calls of the source. The rule behind the calls is not given here.

For series [1], the system named is MIA PaCa-2. The series can be described thus: Cytotoxicity against human MIAPaCa2 cells incubated for 3 hrs measured after 3 to 4 hrs in absence of plasmin. The series is classed as functional, cell-based.
In series [2] the test system is MCF7. As to the kind of experiment: Cytotoxicity against human MCF7 cells incubated for 3 hrs measured after 3 to 4 hrs in absence of plasmin. The series is classed as functional, cell-based.
Series [3] in a line: Prodrug conversion assessed as release of active dozax in absence of plasmin at 50 uM pH 7.4 in PBS by RP-HPLC. As to conditions: buffer, pH 7.4, 50 µM. The format is ADME. The method in brief: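 Enzyme-free control: 50 µM prodrug in PBS at 37 °C over 24 h, RP-HPLC monitoring dox at 480 nm.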
For series [4], the system named is MIA PaCa-2. As to the kind of experiment: Cytotoxicity against human MIAPaCa2 cells incubated for 3 hrs measured after 3 to 4 hrs in presence of plasmin. The format is functional, cell-based.
Series [5] relates to MCF7. As to the kind of experiment: Cytotoxicity against human MCF7 cells incubated for 3 hrs measured after 3 to 4 hrs in presence of plasmin. The format is functional, cell-based.
A short description of series [6]: Prodrug conversion assessed as release of human plasmin induced active dozax at 50 uM pH 7.4 in PBS by RP-HPLC. As to conditions: buffer, pH 7.4, 50 µM. The series is classed as ADME. The method in brief:
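50 µM prodrug with 1.2 µg/mL human plasmin in PBS pH 7.4 at 37 °C. Samples taken over time, ethanol-quenched, analysed by RP-HPLC at 480 nm for prodrug and dox; repeated runs fit to single-exponential association model.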

For series [7], the system named is COc1cccc2c1C(=O)c1c(O)c3c(c(O)c1C2=O)C[C@@](O)(C(=O)CO)C[C@@H]3O[C@H]1C[C@H]2[C@H](OCN2C(=O)OCc2ccc(NC(=O)[C@H](CCCCN)NC(=O)[C@H](Cc3ccccc3)NC(=O)[C@@H](C)NC(=O)CNC(C)=O)cc2)[C@H](C)O1. As to the kind of experiment: Activity of human cathepsin B assessed as enzyme catalytic turnover for compound hydrolysis at 50 uM at pH 6.5 in PBS buffer containing 10 mM N-acetylcysteine by RP-HPLC. In short, it runs like this: (§1)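 Michaelis-Menten kinetics, substrate 10–400 µM at 37 °C. Plasmin: 0.2 U, PBS pH 7.4, 4 min. Cathepsin B: 0.08 U, PBS-NAC pH 6.5, 20 min. Quenched with equal volume ethanol, −20 °C ≥2 h, centrifuged, supernatant RP-HPLC at 480 nm. Rates (µM/min) fit by non-linear least squares; triplicates.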

Series [8] shares this test system. The series can be described thus: Activity of human cathepsin B assessed as compound hydrolysis at 50 uM at pH 6.5 in PBS buffer containing 10 mM N-acetylcysteine by RP-HPLC. The method in brief:
as §1

Substrate in series [9]: COc1cccc2c1C(=O)c1c(O)c3c(c(O)c1C2=O)C[C@@](O)(C(=O)CO)C[C@@H]3O[C@H]1C[C@H]2[C@H](OCN2C(=O)OCc2ccc(NC(=O)[C@H](CCCCN)NC(=O)[C@H](Cc3ccccc3)NC(=O)[C@@H](C)NC(=O)CNC(C)=O)cc2)[C@H](C)O1
The series can be described thus: Activity of human plasmin assessed as enzyme catalytic turnover for compound hydrolysis at 50 uM at pH 7.4 in PBS buffer by RP-HPLC. In short, it runs like this: as §1

Substrate in series [10]: COc1cccc2c1C(=O)c1c(O)c3c(c(O)c1C2=O)C[C@@](O)(C(=O)CO)C[C@@H]3O[C@H]1C[C@H]2[C@H](OCN2C(=O)OCc2ccc(NC(=O)[C@H](CCCCN)NC(=O)[C@H](Cc3ccccc3)NC(=O)[C@@H](C)NC(=O)CNC(C)=O)cc2)[C@H](C)O1
The series can be described thus: Activity of human plasmin assessed as compound hydrolysis at 50 uM at pH 7.4 in PBS buffer by RP-HPLC. The method in brief: as §1

As a reminder, the IC50 is the concentration at which inhibition is half-maximal. High values mean weaker potency, low ones greater potency. Turning to `COc1cccc2c1C(=O)c1c(O)c3c(c(O)c1C2=O)C[C@@](O)(C(=O)CO)C[C@@H]3O[C@H]1C[C@H](NC(=O)OCc2ccc(NC(=O)[C@H](CCCCN)NC(=O)[C@H](Cc3ccccc3)NC(=O)[C@@H](C)N)cc2)[C@H](O)[C@H](C)O1`, the pIC50 result in the series with MIA PaCa-2 [1] was “inactive”. Also, in the series with MCF7 [2], the IC50 is less than 1000 nM.
Regarding `COc1cccc2c1C(=O)c1c(O)c3c(c(O)c1C2=O)C[C@@](O)(C(=O)CO)C[C@@H]3O[C@H]1C[C@H]2[C@H](OCN2C(=O)OCc2ccc(NC(=O)[C@H](CCCCN)NC(=O)[C@H](Cc3ccccc3)NC(=O)[C@@H](C)N)cc2)[C@H](C)O1.O=P(O)(O)O`, the Stability entry in [3] was “Stable”. Further, the result in the series with MIA PaCa-2 [4] and in the series with MCF7 [5] was Active. For the same molecule, the pIC50 entry with MIA PaCa-2 [1] and in the series on MCF7 [2] was “Active” in each case. In series [6], the Drug metabolism entry was “Active”.
By kcat is commonly meant the number of substrate molecules converted per active site and unit of time at saturation. By Km is commonly meant the substrate concentration at which the rate is half of its maximum. What is called Vmax is the top rate of the reaction or transport when substrate is in excess. For “Cathepsin B (Homo sapiens) (from UniProt P07858)”, the turnover number (kcat) in series [7] is 0.49 s⁻¹. Besides, in series [8], the Km worked out at 108 µM and the Vmax was 1.32 µM/min.

B1: Plasminogen (Homo sapiens), P00747 (protein)
chain: MEHKEVVLLLLLFLKSGQGEPLDDYVNTQGASLFSVTKKQLGAGSIEECAAKCEEDEEFTCRAFQYHSKEQQCVIMAENRKSSIIIRMRDVVLFEKKVYLSECKTGNGKNYRGTMSKTKNGITCQKWSSTSPHRPRFSPATHPSEGLEENYCRNPDNDPQGPWCYTTDPEKRYDYCDILECEEECMHCSGENYDGKISKTMSGLECQAWDSQSPHAHGYIPSKFPNKNLKKNYCRNPDRELRPWCFTTDPNKRWELCDIPRCTTPPPSSGPTYQCLKGTGENYRGNVAVTVSGHTCQHWSAQTPHTHNRTPENFPCKNLDENYCRNPDGKRAPWCHTTNSQVRWEYCKIPSCDSSPVSTEQLAPTAPPELTPVVQDCYHGDGQSYRGTSSTTTTGKKCQSWSSMTPHRHQKTPENYPNAGLTMNYCRNPDADKGPWCFTTDPSVRWEYCNLKKCSGTEASVVAPPPVVLLPDVETPSEEDCMFGNGKGYRGKRATTVTGTPCQDWAAQEPHRHSIFTPETNPRAGLEKNYCRNPDGDVGGPWCYTTNPRKLYDYCDVPQCAAPSFDCGKPQVEPKKCPGRVVGGCVAHPHSWPWQVSLRTRFGMHFCGGTLISPEWVLTAAHCLEKSPRPSSYKVILGAHQEVNLEPHVQEIEVSRLFLEPTRKDIALLKLSSPAVITDKVIPACLPSPNYVVADRTECFITGWGETQGTFGAGLLKEAQLPVIENKVCNRYEFLNGRVQSTELCAGHLAGGTDSCQGDSGGPLVCFEKDKYILQGVTSWGLGCARPNKPGVYVRVSRFVTWIEGVMRNN
As to B1, in series [9], the kcat amounted to 2.45 s⁻¹. In series [10], the Km is 171 µM and the Vmax is 3.76 µM/min.
